Experimental data as given in ChEMBL document CHEMBL1268915, “Optimization of a series of dipeptides with a P3 threonine residue as non-covalent inhibitors of the chymotrypsin-like activity of the human 20S proteasome” (Bioorg Med Chem Lett, 2010).
Activity calls are given as the source filed them. The calls are words filed in the database; no cut-off is given here.

Test system: not listed separately
Assay: Inhibition of chymotrypsin-like activity of human 20s proteasome beta5 subunit in human erythrocyte assessed as hydrolysis of Ac-WLA-AMC fluorogenic substrate
Conditions: not given

Structure (SMILES) | IC50
C[C@@H](O)[C@H](NC(=O)c1ccc(OCc2ccccc2)cc1)C(=O)N[C@@H](CCc1ccccc1)C(=O)NCc1cccc(Cl)c1 | 0.21 µM
Cc1ccc(CNC(=O)[C@H](CCc2ccccc2)NC(=O)[C@@H](NC(=O)Cc2cccc(Oc3ccccc3)c2)[C@@H](C)O)cc1 | 0.45 µM
Cc1ccc(CNC(=O)[C@H](CCc2ccccc2)NC(=O)[C@@H](NC(=O)CCc2ccccc2C)[C@@H](C)O)cc1 | 0.12 µM

Test system: not listed separately
Assay: (§1) Inhibition of TNF-alpha-induced NF-kappaB activation in human HEK293 cells after 3 hrs by luciferase reporter gene assay
Format: cell-based
Conditions: HEK293, 3 h
Procedure, shortened: (§2)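 NF-κB-luciferase reporter in HEK293 cells (10,000 per well). Cells were pre-incubated with compound for 1 h, then stimulated with 10 ng/ml TNF-α for 3 h with compound still present. IC50 and percentage inhibition were reported as means of at least three independent experiments.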

Structure (SMILES) | IC50
C[C@@H](O)[C@H](NC(=O)c1ccc(OCc2ccccc2)cc1)C(=O)N[C@@H](CCc1ccccc1)C(=O)NCc1cccc(Cl)c1 | 15 µM
Cc1ccc(CNC(=O)[C@H](CCc2ccccc2)NC(=O)[C@@H](NC(=O)Cc2cccc(Oc3ccccc3)c2)[C@@H](C)O)cc1 | 24 µM
Cc1ccc(CNC(=O)[C@H](CCc2ccccc2)NC(=O)[C@@H](NC(=O)CCc2ccccc2C)[C@@H](C)O)cc1 | 0.69 µM

Test system: HEK293
Assay: as §1
Format: cell-based
Design: concentration or dose not given beside the values
Conditions: dose or concentration not given here
Procedure, shortened: as §2

Structure (SMILES) | inhibition
C[C@@H](O)[C@H](NC(=O)c1ccc(OCc2ccccc2)cc1)C(=O)N[C@@H](CCc1ccccc1)C(=O)NCc1cccc(Cl)c1 | 44%
Cc1ccc(CNC(=O)[C@H](CCc2ccccc2)NC(=O)[C@@H](NC(=O)Cc2cccc(Oc3ccccc3)c2)[C@@H](C)O)cc1 | 30%
Cc1ccc(CNC(=O)[C@H](CCc2ccccc2)NC(=O)[C@@H](NC(=O)CCc2ccccc2C)[C@@H](C)O)cc1 | 80%

Test system: not listed separately
Assay: Cytotoxicity against human Calu6 cells assessed as cellular ATP level after 72 hrs by luminescence-based ATPlite assay
Format: cell-based, Calu-6
Conditions: read-out: LC50
Procedure, shortened: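 Calu6 cells, 2000 per well, incubated with compound for 72 h. Viability read as cellular ATP by luminescence (ATPlite). Values are means of at least three independent experiments.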

Structure (SMILES) | CC50 at 72 h
C[C@@H](O)[C@H](NC(=O)c1ccc(OCc2ccccc2)cc1)C(=O)N[C@@H](CCc1ccccc1)C(=O)NCc1cccc(Cl)c1 | > 25 µM
Cc1ccc(CNC(=O)[C@H](CCc2ccccc2)NC(=O)[C@@H](NC(=O)Cc2cccc(Oc3ccccc3)c2)[C@@H](C)O)cc1 | 15 µM
Cc1ccc(CNC(=O)[C@H](CCc2ccccc2)NC(=O)[C@@H](NC(=O)CCc2ccccc2C)[C@@H](C)O)cc1 | 2.3 µM

Test system: not listed separately
Assay: Inhibition of chymotrypsin-like activity of human 20s proteasome beta-1 subunit in human erythrocyte assessed as hydrolysis of Ac-WLA-AMC fluorogenic substrate
Conditions: not given

Structure (SMILES) | IC50
C[C@@H](O)[C@H](NC(=O)c1ccc(OCc2ccccc2)cc1)C(=O)N[C@@H](CCc1ccccc1)C(=O)NCc1cccc(Cl)c1 | > 20 µM
Cc1ccc(CNC(=O)[C@H](CCc2ccccc2)NC(=O)[C@@H](NC(=O)Cc2cccc(Oc3ccccc3)c2)[C@@H](C)O)cc1 | > 20 µM
Cc1ccc(CNC(=O)[C@H](CCc2ccccc2)NC(=O)[C@@H](NC(=O)CCc2ccccc2C)[C@@H](C)O)cc1 | > 20 µM

Test system: not listed separately
Assay: Inhibition of chymotrypsin-like activity of human 20s proteasome beta2 subunit in human erythrocyte assessed as hydrolysis of Ac-WLA-AMC fluorogenic substrate
Conditions: not given

Structure (SMILES) | IC50
C[C@@H](O)[C@H](NC(=O)c1ccc(OCc2ccccc2)cc1)C(=O)N[C@@H](CCc1ccccc1)C(=O)NCc1cccc(Cl)c1 | > 20 µM
Cc1ccc(CNC(=O)[C@H](CCc2ccccc2)NC(=O)[C@@H](NC(=O)Cc2cccc(Oc3ccccc3)c2)[C@@H](C)O)cc1 | > 20 µM
Cc1ccc(CNC(=O)[C@H](CCc2ccccc2)NC(=O)[C@@H](NC(=O)CCc2ccccc2C)[C@@H](C)O)cc1 | > 20 µM

Target: Cathepsin B (Homo sapiens) (UniProt P07858)
Assay: Inhibition of human cathepsin B at 100uM
Conditions: not given

Structure (SMILES) | inhibition
C[C@@H](O)[C@H](NC(=O)c1ccc(OCc2ccccc2)cc1)C(=O)N[C@@H](CCc1ccccc1)C(=O)NCc1cccc(Cl)c1 | Active
Cc1ccc(CNC(=O)[C@H](CCc2ccccc2)NC(=O)[C@@H](NC(=O)Cc2cccc(Oc3ccccc3)c2)[C@@H](C)O)cc1 | Active
Cc1ccc(CNC(=O)[C@H](CCc2ccccc2)NC(=O)[C@@H](NC(=O)CCc2ccccc2C)[C@@H](C)O)cc1 | Active

Target: Procathepsin L (Homo sapiens) (UniProt P07711)
Assay: Inhibition of human cathepsin L at 100uM
Conditions: not given

Sequence of Procathepsin L (Homo sapiens) (P07711 114-333 limits assumed): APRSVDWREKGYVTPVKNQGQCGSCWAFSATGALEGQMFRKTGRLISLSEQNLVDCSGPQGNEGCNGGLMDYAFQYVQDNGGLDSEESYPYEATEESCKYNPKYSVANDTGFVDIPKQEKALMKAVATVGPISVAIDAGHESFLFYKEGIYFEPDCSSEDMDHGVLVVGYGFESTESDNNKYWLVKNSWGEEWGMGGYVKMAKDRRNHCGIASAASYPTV

Structure (SMILES) | inhibition
C[C@@H](O)[C@H](NC(=O)c1ccc(OCc2ccccc2)cc1)C(=O)N[C@@H](CCc1ccccc1)C(=O)NCc1cccc(Cl)c1 | Active
Cc1ccc(CNC(=O)[C@H](CCc2ccccc2)NC(=O)[C@@H](NC(=O)Cc2cccc(Oc3ccccc3)c2)[C@@H](C)O)cc1 | Active
Cc1ccc(CNC(=O)[C@H](CCc2ccccc2)NC(=O)[C@@H](NC(=O)CCc2ccccc2C)[C@@H](C)O)cc1 | Active

Target: T1, Coagulation factor XII (Homo sapiens) (UniProt P00748)
T1 sequence (whole entry): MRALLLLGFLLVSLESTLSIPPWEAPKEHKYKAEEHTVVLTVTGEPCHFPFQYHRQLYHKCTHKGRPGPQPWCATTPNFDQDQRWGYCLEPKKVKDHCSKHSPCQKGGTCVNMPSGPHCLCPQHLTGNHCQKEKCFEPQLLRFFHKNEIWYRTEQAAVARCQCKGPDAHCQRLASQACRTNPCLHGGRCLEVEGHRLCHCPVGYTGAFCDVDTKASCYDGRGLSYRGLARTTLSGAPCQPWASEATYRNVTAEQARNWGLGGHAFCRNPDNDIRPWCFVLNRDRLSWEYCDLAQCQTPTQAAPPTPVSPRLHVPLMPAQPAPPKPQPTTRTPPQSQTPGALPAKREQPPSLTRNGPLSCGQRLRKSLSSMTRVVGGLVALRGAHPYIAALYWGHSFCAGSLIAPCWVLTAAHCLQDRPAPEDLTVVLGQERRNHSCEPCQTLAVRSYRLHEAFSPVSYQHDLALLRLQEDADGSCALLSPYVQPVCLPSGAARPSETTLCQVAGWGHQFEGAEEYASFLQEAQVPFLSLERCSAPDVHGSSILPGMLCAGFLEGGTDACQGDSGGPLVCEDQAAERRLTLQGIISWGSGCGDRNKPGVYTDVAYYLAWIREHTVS
Assay: Inhibition of human coagulation factor beta 12a at 100 uM
Conditions: not given

Structure (SMILES) | inhibition
C[C@@H](O)[C@H](NC(=O)c1ccc(OCc2ccccc2)cc1)C(=O)N[C@@H](CCc1ccccc1)C(=O)NCc1cccc(Cl)c1 | Active
Cc1ccc(CNC(=O)[C@H](CCc2ccccc2)NC(=O)[C@@H](NC(=O)Cc2cccc(Oc3ccccc3)c2)[C@@H](C)O)cc1 | Active
Cc1ccc(CNC(=O)[C@H](CCc2ccccc2)NC(=O)[C@@H](NC(=O)CCc2ccccc2C)[C@@H](C)O)cc1 | Active

Species on record: Homo sapiens
Assay: Inhibition of human chymotrypsin at 100 uM
Conditions: not given

Structure (SMILES) | inhibition
C[C@@H](O)[C@H](NC(=O)c1ccc(OCc2ccccc2)cc1)C(=O)N[C@@H](CCc1ccccc1)C(=O)NCc1cccc(Cl)c1 | Active
Cc1ccc(CNC(=O)[C@H](CCc2ccccc2)NC(=O)[C@@H](NC(=O)Cc2cccc(Oc3ccccc3)c2)[C@@H](C)O)cc1 | Active
Cc1ccc(CNC(=O)[C@H](CCc2ccccc2)NC(=O)[C@@H](NC(=O)CCc2ccccc2C)[C@@H](C)O)cc1 | Active

Species on record: Homo sapiens
Assay: Inhibition of human elastase at 100 uM
Conditions: not given

Structure (SMILES) | inhibition
C[C@@H](O)[C@H](NC(=O)c1ccc(OCc2ccccc2)cc1)C(=O)N[C@@H](CCc1ccccc1)C(=O)NCc1cccc(Cl)c1 | Active
Cc1ccc(CNC(=O)[C@H](CCc2ccccc2)NC(=O)[C@@H](NC(=O)Cc2cccc(Oc3ccccc3)c2)[C@@H](C)O)cc1 | Active
Cc1ccc(CNC(=O)[C@H](CCc2ccccc2)NC(=O)[C@@H](NC(=O)CCc2ccccc2C)[C@@H](C)O)cc1 | Active

Target: Plasminogen (Homo sapiens) (UniProt P00747)
Assay: Inhibition of human plasmin at 100 uM
Conditions: not given

Sequence of Plasminogen (Homo sapiens) (P00747 97-580 limits assumed): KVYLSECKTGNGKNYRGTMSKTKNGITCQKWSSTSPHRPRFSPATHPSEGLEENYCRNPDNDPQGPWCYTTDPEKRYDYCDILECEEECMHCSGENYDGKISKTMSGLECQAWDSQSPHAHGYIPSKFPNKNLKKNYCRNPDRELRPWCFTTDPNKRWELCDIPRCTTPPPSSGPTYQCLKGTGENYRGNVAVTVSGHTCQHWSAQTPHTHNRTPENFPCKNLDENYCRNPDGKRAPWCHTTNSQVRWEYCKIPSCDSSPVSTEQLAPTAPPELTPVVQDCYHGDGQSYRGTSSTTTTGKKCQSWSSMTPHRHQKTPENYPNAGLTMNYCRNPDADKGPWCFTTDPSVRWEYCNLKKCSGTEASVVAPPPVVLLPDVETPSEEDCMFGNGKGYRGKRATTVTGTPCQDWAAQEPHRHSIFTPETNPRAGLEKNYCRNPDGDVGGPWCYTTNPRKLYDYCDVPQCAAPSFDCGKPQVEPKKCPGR
Sequence of Plasminogen (Homo sapiens) (P00747 581-810 limits assumed): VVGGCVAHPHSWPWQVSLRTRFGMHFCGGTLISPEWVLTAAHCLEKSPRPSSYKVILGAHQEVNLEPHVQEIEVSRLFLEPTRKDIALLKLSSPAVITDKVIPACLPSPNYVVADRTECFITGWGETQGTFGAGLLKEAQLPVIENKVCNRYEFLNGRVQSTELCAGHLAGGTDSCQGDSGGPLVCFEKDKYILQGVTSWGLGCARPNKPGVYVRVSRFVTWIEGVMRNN

Structure (SMILES) | inhibition
C[C@@H](O)[C@H](NC(=O)c1ccc(OCc2ccccc2)cc1)C(=O)N[C@@H](CCc1ccccc1)C(=O)NCc1cccc(Cl)c1 | Active
Cc1ccc(CNC(=O)[C@H](CCc2ccccc2)NC(=O)[C@@H](NC(=O)Cc2cccc(Oc3ccccc3)c2)[C@@H](C)O)cc1 | Active
Cc1ccc(CNC(=O)[C@H](CCc2ccccc2)NC(=O)[C@@H](NC(=O)CCc2ccccc2C)[C@@H](C)O)cc1 | Active

Target: Prothrombin (Homo sapiens) (UniProt P00734)
Assay: Inhibition of human thrombin at 100 uM
Conditions: not given

Structure (SMILES) | inhibition
C[C@@H](O)[C@H](NC(=O)c1ccc(OCc2ccccc2)cc1)C(=O)N[C@@H](CCc1ccccc1)C(=O)NCc1cccc(Cl)c1 | Active
Cc1ccc(CNC(=O)[C@H](CCc2ccccc2)NC(=O)[C@@H](NC(=O)Cc2cccc(Oc3ccccc3)c2)[C@@H](C)O)cc1 | Active
Cc1ccc(CNC(=O)[C@H](CCc2ccccc2)NC(=O)[C@@H](NC(=O)CCc2ccccc2C)[C@@H](C)O)cc1 | Active

Target: Tissue-type plasminogen activator (Homo sapiens) (UniProt P00750)
Assay: Inhibition of tissue plasminogen activator at 100 uM
Conditions: not given

Sequence of Tissue-type plasminogen activator (Homo sapiens) (P00750 36-562 limits assumed): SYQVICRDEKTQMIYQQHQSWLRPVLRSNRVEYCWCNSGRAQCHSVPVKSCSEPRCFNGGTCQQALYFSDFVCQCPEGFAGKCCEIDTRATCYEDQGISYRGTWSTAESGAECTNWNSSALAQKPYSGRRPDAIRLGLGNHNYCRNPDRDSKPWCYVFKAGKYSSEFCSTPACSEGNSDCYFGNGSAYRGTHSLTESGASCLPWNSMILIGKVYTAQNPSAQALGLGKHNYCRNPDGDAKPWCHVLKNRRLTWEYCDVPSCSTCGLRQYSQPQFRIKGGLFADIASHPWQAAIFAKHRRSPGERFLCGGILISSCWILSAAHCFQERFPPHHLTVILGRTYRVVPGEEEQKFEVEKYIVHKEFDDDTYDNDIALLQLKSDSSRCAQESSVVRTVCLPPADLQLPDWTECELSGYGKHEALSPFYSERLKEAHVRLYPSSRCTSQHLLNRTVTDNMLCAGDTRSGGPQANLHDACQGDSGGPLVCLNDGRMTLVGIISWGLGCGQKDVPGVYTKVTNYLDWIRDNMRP

Structure (SMILES) | inhibition
C[C@@H](O)[C@H](NC(=O)c1ccc(OCc2ccccc2)cc1)C(=O)N[C@@H](CCc1ccccc1)C(=O)NCc1cccc(Cl)c1 | Active
Cc1ccc(CNC(=O)[C@H](CCc2ccccc2)NC(=O)[C@@H](NC(=O)Cc2cccc(Oc3ccccc3)c2)[C@@H](C)O)cc1 | Active
Cc1ccc(CNC(=O)[C@H](CCc2ccccc2)NC(=O)[C@@H](NC(=O)CCc2ccccc2C)[C@@H](C)O)cc1 | Active

Target: Trypsin (Homo sapiens) (UniProt P07477+P07478+P35030)
Assay: Inhibition of human trypsin at 100 uM
Format: protein assay
Conditions: not given

Structure (SMILES) | inhibition
C[C@@H](O)[C@H](NC(=O)c1ccc(OCc2ccccc2)cc1)C(=O)N[C@@H](CCc1ccccc1)C(=O)NCc1cccc(Cl)c1 | Active
Cc1ccc(CNC(=O)[C@H](CCc2ccccc2)NC(=O)[C@@H](NC(=O)Cc2cccc(Oc3ccccc3)c2)[C@@H](C)O)cc1 | Active
Cc1ccc(CNC(=O)[C@H](CCc2ccccc2)NC(=O)[C@@H](NC(=O)CCc2ccccc2C)[C@@H](C)O)cc1 | Active

Target: T2, Calpain-1 catalytic subunit (Homo sapiens) (UniProt P07384)
T2 sequence (whole entry): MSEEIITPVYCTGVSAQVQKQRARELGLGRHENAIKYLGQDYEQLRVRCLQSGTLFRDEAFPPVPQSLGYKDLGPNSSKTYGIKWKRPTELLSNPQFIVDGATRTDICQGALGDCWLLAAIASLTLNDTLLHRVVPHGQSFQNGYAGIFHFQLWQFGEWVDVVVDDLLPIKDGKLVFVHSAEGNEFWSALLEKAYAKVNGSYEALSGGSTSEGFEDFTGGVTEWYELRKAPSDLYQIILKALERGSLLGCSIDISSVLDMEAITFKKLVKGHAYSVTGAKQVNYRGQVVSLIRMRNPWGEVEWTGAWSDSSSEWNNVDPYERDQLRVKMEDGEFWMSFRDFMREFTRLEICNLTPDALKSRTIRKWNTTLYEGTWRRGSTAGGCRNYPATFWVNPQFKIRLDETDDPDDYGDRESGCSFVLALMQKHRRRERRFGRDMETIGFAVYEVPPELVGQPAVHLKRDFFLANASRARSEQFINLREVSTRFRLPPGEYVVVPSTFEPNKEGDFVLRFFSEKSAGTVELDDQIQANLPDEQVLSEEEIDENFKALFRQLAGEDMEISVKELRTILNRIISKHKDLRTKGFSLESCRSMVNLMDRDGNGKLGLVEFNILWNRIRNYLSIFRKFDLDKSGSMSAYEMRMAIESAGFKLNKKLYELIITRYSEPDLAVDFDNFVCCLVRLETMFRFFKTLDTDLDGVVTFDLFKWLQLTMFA
Assay: Inhibition of human calpain 1 at 100 uM
Conditions: not given

Structure (SMILES) | inhibition
C[C@@H](O)[C@H](NC(=O)c1ccc(OCc2ccccc2)cc1)C(=O)N[C@@H](CCc1ccccc1)C(=O)NCc1cccc(Cl)c1 | Active
Cc1ccc(CNC(=O)[C@H](CCc2ccccc2)NC(=O)[C@@H](NC(=O)Cc2cccc(Oc3ccccc3)c2)[C@@H](C)O)cc1 | Active
Cc1ccc(CNC(=O)[C@H](CCc2ccccc2)NC(=O)[C@@H](NC(=O)CCc2ccccc2C)[C@@H](C)O)cc1 | Active
